Experimental data from different studies.
Compare with care: the assays were run in different laboratories.
Target: Cyclin-dependent kinase 15 (CDK15, Homo sapiens, UniProt Q96Q40)

Structure (SMILES)	effect on	method	tested at	remaining binding [%]
O=C(c1ccc(Nc2ncc(Cl)c(-c3cc4ccccc4s3)n2)cc1)N1CCC(N2CCCC2)CC1	binding	competition with immobilised ligand	1 µM	70
O=C(Nc1c[nH]nc1C(=O)NC1CCNCC1)c1cc(F)cc(F)c1	binding	competition with immobilised ligand	1 µM	79
O=C(c1ccc(Nc2ncc(Cl)c(-c3ccc(Cl)s3)n2)cc1)N1CCC(N2CCCC2)CC1	binding	competition with immobilised ligand	1 µM	43
Cc1cnn2ncc(-c3ccnc(N(C)C)n3)c2c1	binding		1 µM	100
C=CC(=O)N1CCC(C(=O)NCC(=O)N2CCN(c3nc(-c4cnc(N)nc4C(F)F)nc(N4CCOCC4)n3)CC2)CC1	binding	competition with immobilised ligand	1 µM	100
CC1CCCN1c1nccc(-c2cnn3ncccc23)n1 (stereo not shown)	binding		1 µM	100
Cc1cnc(Nc2ccc(C(=O)N3CCC(N4CCCC4)CC3)cc2)nc1-c1cc2ccccc2s1	binding	competition with immobilised ligand	1 µM	99
Nc1ncc2c(n1)-c1c([nH]c3ccc(C#CC4CC4)cc13)CCCC2	binding	competition with immobilised ligand	1 µM	96
CCS(=O)(=O)c1cc2cc(C[C@@](O)(CC(C)(C)c3ccc(F)cc3C(N)=O)C(F)(F)F)[nH]c2cn1	cell-free assay	competition with immobilised ligand	1 µM	59
N[C@H]1CCN(c2nccc(-c3cnn4ncccc34)n2)C1	binding		1 µM	100
Cn1nc(C(=O)NCc2ccc(C(=O)O)cc2)cc1-c1ccc2[nH]ccc2c1	cell-free assay	competition with immobilised ligand	0.1 µM	95
CCN1CCN(Cc2ccc(C(=O)Nc3ccc(C)c(Oc4ccc5c(c4)CC(=O)N5)c3)cc2C(F)(F)F)CC1	binding	competition with immobilised ligand	1 µM	100
COc1cnc(Nc2cccc(S(N)(=O)=O)c2)nc1N1CCN(c2ccccc2)C(=O)C1	binding	competition with immobilised ligand	1 µM	100
COc1ncc2cc3ccccc3nc2c1C#N	cell-free assay	competition with immobilised ligand	5 µM	99
C[C@H]1CCN(c2nccc(-c3cnn4ncccc34)n2)C1	binding		1 µM	56
O=C(O)c1cc(-c2ccc(C3CCNCC3)cc2)c2ccc(-c3ccc(C(F)(F)F)cc3)cc2c1	cell-free assay	competition with immobilised ligand	1 µM	96
CN(C)c1nccc(-c2cnc3ncccn23)n1	binding		1 µM	83
CN(C)CC#Cc1ccc(OCCCc2sc(N3CCc4cccc(C(=O)Nc5nc6ccccc6s5)c4C3)nc2C(=O)O)c(F)c1	cell-free assay	competition with immobilised ligand	1 µM	100
CN(CCCC(F)(F)F)c1nccc(-c2cnn3ncccc23)n1	binding		1 µM	100
C[C@@H]1CN(c2cc(-c3nn(C)c4ccc(OC5(C)CC5)cc34)ncn2)C[C@H](C)O1	cell-free assay	competition with immobilised ligand	1 µM	84
CN(c1nccc(-c2cnn3ncccc23)n1)C1CC1	binding		1 µM	100
CCc1ccccc1C(=O)Nc1n[nH]c2c(C)c(F)c(C3C(C#N)=C(C)N(C)C(C)=C3C#N)cc12	cell-free assay	competition with immobilised ligand	1 µM	95
